Published values gathered from unrelated publications.
Lines come from different studies, so protocols differ.
Target: Mitogen-activated protein kinase kinase kinase 20 (MAP3K20, Homo sapiens, UniProt Q9NYL2)

| Compound | test | conditions | endpoint | result |
| --- | --- | --- | --- | --- |
| c1nc2c(Nc3ccc4c(c3)OCCO4)nc(Nc3ccc4c(c3)OCCO4)nc2[nH]1 | enzyme activity, inhibitor | 10 µM | activity vs control | 76% |
| CCC1(CC)NC(=O)c2c(c3ccc(Cl)c(Cl)c3n2C)C1C#N (centres unmarked) | thermal stability, DSF | 10 µM | ΔTm | 0 °C |
| CN1CC(Oc2cnc(C#N)cc2-c2ccn3nc(NC(=O)C4CC4)cc3c2)C1 | enzyme activity, inhibitor | 1 µM | inhibition | 12% |
| Cn1c2c(c3ccc(Cl)c(Cl)c31)C(C#N)C1(CCCC1)NC2=O (centres unmarked) | thermal stability, DSF | 10 µM | ΔTm | -0.1 °C |
| O=C(N1CCS(=O)(=O)CC1)N1C[C@H](c2ccc(OC(F)(F)F)cc2)C[C@H](c2nc(C3CC3)no2)C1 | cell-free assay, competition with immobilised ligand | 1 µM | remaining binding | 100% |
| CNC(=O)c1cc2c(Oc3ccc(NC(=O)C4(C(=O)Nc5ccc(F)cc5)CC4)cc3)ccnc2cc1OC | enzyme activity, inhibitor, radiometric | 1 µM | inhibition | 82% |
| COc1cccc2c(NCc3ccccc3)nc(-n3c(N)nc4ccccc43)nc12 | target engagement in cells, inhibitor, chemoproteomics | 20 mM | inhibition | -3.3% |
| Nc1ncnc2c1ncn2[C@@H]1O[C@H](COP(=O)(O)OP(=O)(O)OP(=O)(O)O)[C@@H](O)[C@H]1O | enzyme activity, substrate, mass spectrometry |  | Km | 140 µM |
| Cc1sc(C(=O)NC2COC2)cc1-n1cc(NC(=O)Nc2c(F)cccc2Cl)cn1 | enzyme activity, inhibitor | 10 µM | remaining activity | 89.9% |
| O=C1Nc2ccc(Cl)cc2C1=Cc1cc(Cl)c(O)c(Cl)c1 | cell-free assay | 0.5 µM | remaining signal | 77.4% |
| CCCOc1ccc([C@H]2[C@H](C(=O)O)[C@@H](c3ccc4c(c3)OCO4)CN2CC(=O)Nc2c(CC)cccc2CC)cc1 | cell-free assay, competition with immobilised ligand | 1 µM | remaining binding | 90% |
| CC(C)(C)c1nc(-c2cccc(NS(=O)(=O)c3c(F)cccc3F)c2F)c(-c2ccnc(N)n2)s1 | enzyme activity, inhibitor, radiometric | 1 µM | remaining activity | 101% |
| Cc1nccc(COC(=O)N2C[C@@H]3[C@@H](CNC(=O)c4ccc5[nH]nnc5c4)[C@@H]3C2)n1 | cell-free assay, competition with immobilised ligand | 1 µM | remaining binding | 90% |
| COc1cc2ncnc(Nc3ccc(F)c(Cl)c3)c2cc1OCCCN1CCOCC1 | cell-free assay | 0.5 µM | remaining signal | 96.2% |
| CO[C@H]1CC[C@H](CNc2ccc(S(=O)(=O)NC(=O)c3ccc(N4CCN(CC5=C(c6ccc(Cl)cc6)CC(C)(C)CC5)CC4)cc3Oc3cnc4[nH]ccc4c3)cc2[N+](=O)[O-])CC1 | cell-free assay, competition with immobilised ligand | 1 µM | remaining binding | 100% |
| Cn1c2c(Cl)c(Cl)ccc2c2cc[nH]c(=O)c21 | thermal stability, DSF | 10 µM | ΔTm | -0.2 °C |
| CCCCN(CCCC)C(=O)CN1C[C@H](c2cc(OC)c3c(c2)OCO3)[C@@H](C(=O)O)[C@@H]1CC(C)(C)CCC | cell-free assay, competition with immobilised ligand | 1 µM | remaining binding | 85.2% |
| Nc1ncnc2occ(-c3ccc(NC(=O)Nc4cc(C(F)(F)F)ccc4F)cc3)c12 | cell-free assay, inhibitor | 20 µM | remaining signal | 0.15% |
| CC1=C(C#N)C(c2ccc3c(c2)c(NC(=O)c2ccccc2C)nn3C)C(C#N)=C(C)N1 | cell-free assay, competition with immobilised ligand | 1 µM | remaining binding | 100% |
| CC1(C)NC(=O)c2[nH]c3c(Cl)c(Cl)ccc3c2C1C#N (centres unmarked) | thermal stability, DSF | 10 µM | ΔTm | 0.6 °C |
| N#CCCc1ccc2c(c1)-c1[nH]c3ccc([N+](=O)[O-])cc3c1CC(=O)N2 | cell-free assay | 0.5 µM | remaining signal | 88.6% |
| CCCCNc1ncc2c(-c3ccc(F)cc3)nn(C[C@H]3CC[C@H](N)CC3)c2n1 | target engagement in cells, inhibitor, chemoproteomics | 20 mM | inhibition | 35.9% |
| Cn1c2c(c3ccc(Cl)c(Cl)c31)C(C#N)C(C)(C)NC2=O (centres unmarked) | thermal stability, DSF | 10 µM | ΔTm | 0.4 °C |
| CNC(=O)c1ccc(Nc2ncc(C(F)(F)F)c(NCc3nccnc3N(C)S(C)(=O)=O)n2)cc1 | cell-free assay, competition with immobilised ligand | 0.1 µM | remaining binding | 100% |
| CCN1CCC2(CC1)NC(=O)c1c(c3ccc(Cl)c(Cl)c3n1C)C2C#N (racemic) | thermal stability, DSF | 10 µM | ΔTm | -0.3 °C |
| COc1cc2c(N3CCN(C(=O)Nc4ccc(OC(C)C)cc4)CC3)ncnc2cc1OCCCN1CCCCC1 | cell-free assay | 0.5 µM | remaining signal | 99.7% |
